Experimental data from ChEMBL document CHEMBL3632461 (J Med Chem, 2015).

Tests used:
[1] = Drug metabolism assessed as formation of 5-(2,4-dimethoxyphenyl)-7-oxo-2,3,4,7-tetrahydrooxazolo[3,2-a]pyrimidin-4-ium at 10 uM after 60 mins by LC-MS/MS analysis in presence of human MPO/H2O2/Cl-; assay type: physicochemical; details: 1 h
Procedure, shortened: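 Also incubated at 10 μM in a human MPO/H₂O₂/Cl⁻ system. Parent and cyclic ether product tracked by LC−MS/MS using retention time and MH⁺.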

[2] = Retention time of the compound in sodium phosphate buffer at 10 uM after 60 mins by LC-MS/MS analysis in presence of H2O2; assay type: physicochemical; details: 1 h
[3] = Volume of distribution at steady state in cynomolgus monkey at 1 mg/kg, iv and 3 or 5 mg/kg, po; assay type: ADME, organism-based, Macaca fascicularis; details: in vivo, read-out: Vdss
Procedure, shortened: (§1)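 Male mice, rats, dogs and cynomolgus monkeys, fasted overnight, fed after dosing. Intravenous dose 1 mg/kg in saline or 12% sulfobutyl ether β-cyclodextrin; oral arm 3 or 5 mg/kg in 0.5% methylcellulose. Steady-state volume derived from plasma concentration−time data; mean ± SD for n = 3, individual values for n = 2.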

Cytochrome P450 2D6 [4] = molecular target: T1, Cytochrome P450 2D6 (Homo sapiens, UniProt P10635); experiment: Reversible inhibition of CYP2D6 dextromethorphan O-demethylase activity in human liver microsomes by LC-MS/MS analysis; assay type: ADME
Procedure, shortened: (§2)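 Reversible inhibition of the major CYP enzymes tested in human liver microsomes using established protocols.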

[5] = Drug excretion in cynomolgus monkey urine at 1 mg/kg, iv; assay type: ADME, organism-based, Macaca fascicularis; details: read-out: Drug excretion
Procedure, shortened: (§3)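 Male animals (beagle dogs 12 kg, Wistar-Han rats 250 g, cynomolgus monkeys 7 kg), fasted overnight and fed 1.0 or 2.0 h after dosing, water ad libitum. Dosed iv at 1 mg/kg in saline or 12% sulfobutyl ether β-cyclodextrin. Fraction of the iv dose excreted unchanged in urine.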

Hepatocyte = experiment: Metabolic stability in cryopreserved human hepatocytes assessed as GSH adduct formation; assay type: ADME, cell-based
Procedure, shortened: (§4)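 Incubation in NADPH-supplemented human liver microsomes or cryopreserved human hepatocytes, examined for glutathione adduct formation.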

Cytochrome P450 2C9 = Cytochrome P450 2C9 (Homo sapiens, UniProt P11712); experiment: Reversible inhibition of CYP2C9 in human liver microsomes by LC-MS/MS analysis; assay type: ADME; procedure, shortened: as §2
Liver microsome = experiment: Metabolic stability in NADPH-supplemented human liver microsomes assessed as GSH adduct formation; assay type: ADME; procedure, shortened: as §4
[6] = Plasma clearance in CD-1 mouse at 1 mg/kg, iv and 3 or 5 mg/kg, po; assay type: ADME, organism-based
Procedure, shortened: (§5)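 Male CD-1 mice (25−35 g), cannulated Wistar-Han rats (250 g), beagle dogs (12 kg) and cynomolgus monkeys (7 kg), fasted overnight and fed 1.0 or 2.0 h after dosing. iv 1 mg/kg in saline or 12% sulfobutyl ether β-cyclodextrin; po 3 or 5 mg/kg in 0.5% methylcellulose. Parameters calculated from plasma concentration−time data; mean ± SD for n = 3, individual values for n = 2.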

[7] = Volume of distribution at steady state in CD-1 mouse at 1 mg/kg, iv and 3 or 5 mg/kg, po; assay type: ADME, organism-based; details: in vivo, read-out: Vdss; procedure, shortened: as §1
[8] = Fraction unbound in human plasma at 2 uM by equilibrium dialysis method; assay type: ADME, cell-free
Procedure, shortened: (§6)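 Compound at 2 μM in mouse, rat, dog, monkey or human plasma; unbound fraction measured by equilibrium dialysis and reported as a mean.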

[9] = Fraction unbound in rat plasma at 2 uM by equilibrium dialysis method; assay type: ADME, cell-free; procedure, shortened: as §6
Cytochrome P450 2D6 [10] = molecular target: T1, Cytochrome P450 2D6; experiment: Time-dependent inhibition of CYP2D6 in human liver microsomes; assay type: ADME
Procedure, shortened: (§7)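 Time- and concentration-dependent CYP inhibition assessed by an IC₅₀ shift assay in human liver microsomes.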

[11] = Fraction unbound in dog plasma at 2 uM by equilibrium dialysis method; assay type: ADME, cell-free, Canis lupus familiaris; procedure, shortened: as §6
Cytochrome P450 2C8 = molecular target: T2, Cytochrome P450 2C8 (Homo sapiens, UniProt P10632); experiment: Time-dependent inhibition of CYP2C8 in human liver microsomes; assay type: ADME; procedure, shortened: as §7
T2 sequence (P10632 whole entry): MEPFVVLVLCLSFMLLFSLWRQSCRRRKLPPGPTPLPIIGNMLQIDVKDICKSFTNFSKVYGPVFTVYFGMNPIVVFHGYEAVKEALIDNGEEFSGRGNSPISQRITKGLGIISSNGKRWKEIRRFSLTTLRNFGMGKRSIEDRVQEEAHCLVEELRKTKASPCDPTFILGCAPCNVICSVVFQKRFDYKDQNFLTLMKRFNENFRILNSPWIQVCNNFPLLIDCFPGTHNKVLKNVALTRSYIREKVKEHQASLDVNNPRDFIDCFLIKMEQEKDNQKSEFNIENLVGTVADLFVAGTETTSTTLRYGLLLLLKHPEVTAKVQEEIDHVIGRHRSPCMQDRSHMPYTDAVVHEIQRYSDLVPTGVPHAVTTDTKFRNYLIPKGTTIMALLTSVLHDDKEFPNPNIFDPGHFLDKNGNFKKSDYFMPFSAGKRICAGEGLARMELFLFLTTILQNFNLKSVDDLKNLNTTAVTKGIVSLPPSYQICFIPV

[12] = Fraction unbound in mouse plasma at 2 uM by equilibrium dialysis method; assay type: ADME, cell-free; procedure, shortened: as §6
[13] = Plasma clearance in cynomolgus monkey at 1 mg/kg, iv and 3 or 5 mg/kg, po; assay type: ADME, organism-based, Macaca fascicularis; procedure, shortened: as §5
Cytochrome P450 2B6 = molecular target: T3, Cytochrome P450 2B6 (Homo sapiens, UniProt P20813); experiment: Reversible inhibition of CYP2B6 bupropion hydroxylase activity in human liver microsomes by LC-MS/MS analysis; assay type: ADME; procedure, shortened: as §2
T3 sequence (P20813 whole entry): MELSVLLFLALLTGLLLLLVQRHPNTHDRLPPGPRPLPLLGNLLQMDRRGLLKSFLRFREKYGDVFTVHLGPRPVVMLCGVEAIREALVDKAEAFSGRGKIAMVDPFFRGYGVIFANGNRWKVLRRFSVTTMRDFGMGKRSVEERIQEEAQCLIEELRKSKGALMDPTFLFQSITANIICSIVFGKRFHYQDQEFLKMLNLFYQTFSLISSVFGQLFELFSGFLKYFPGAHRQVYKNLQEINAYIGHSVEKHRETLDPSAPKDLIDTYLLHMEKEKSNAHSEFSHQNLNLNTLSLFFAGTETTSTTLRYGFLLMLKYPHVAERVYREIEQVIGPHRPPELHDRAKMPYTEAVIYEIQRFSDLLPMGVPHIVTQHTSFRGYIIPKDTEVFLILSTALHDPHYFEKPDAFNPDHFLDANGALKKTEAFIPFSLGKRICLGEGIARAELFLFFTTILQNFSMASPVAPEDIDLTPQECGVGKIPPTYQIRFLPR

[14] = Drug excretion in Wistar rat urine at 1 mg/kg, iv; assay type: ADME, organism-based; details: read-out: Drug excretion; procedure, shortened: as §3
Cytochrome P450 2C19 [15] = molecular target: T4, Cytochrome P450 2C19 (Homo sapiens, UniProt P33261); experiment: Reversible inhibition of CYP2C19 (S)-Mephenytoin 4'-hydroxylase activity in human liver microsomes by LC-MS/MS analysis; assay type: ADME; procedure, shortened: as §2
Cytochrome P450 2C19 [16] = molecular target: T4, Cytochrome P450 2C19; experiment: Time-dependent inhibition of CYP2C19 in human liver microsomes; assay type: ADME; procedure, shortened: as §7
Cytochrome P450 3A4 = Cytochrome P450 3A4 (Homo sapiens, UniProt P08684); experiment: Time-dependent inhibition of CYP3A4 in human liver microsomes; assay type: ADME; procedure, shortened: as §7
[17] = Oral bioavailability in cynomolgus monkey at 3 or 5 mg/kg; assay type: ADME, organism-based, Macaca fascicularis; details: in vivo
Procedure, shortened: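 Male CD-1 mice, Wistar-Han rats, beagle dogs and cynomolgus monkeys, fasted overnight and fed after dosing. Given po at 3 or 5 mg/kg in 0.5% methylcellulose, with an iv reference dose of 1 mg/kg. Bioavailability derived from plasma concentration−time data; mean ± SD (n = 3) or individual values (n = 2).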

T4 sequence (P33261 whole entry): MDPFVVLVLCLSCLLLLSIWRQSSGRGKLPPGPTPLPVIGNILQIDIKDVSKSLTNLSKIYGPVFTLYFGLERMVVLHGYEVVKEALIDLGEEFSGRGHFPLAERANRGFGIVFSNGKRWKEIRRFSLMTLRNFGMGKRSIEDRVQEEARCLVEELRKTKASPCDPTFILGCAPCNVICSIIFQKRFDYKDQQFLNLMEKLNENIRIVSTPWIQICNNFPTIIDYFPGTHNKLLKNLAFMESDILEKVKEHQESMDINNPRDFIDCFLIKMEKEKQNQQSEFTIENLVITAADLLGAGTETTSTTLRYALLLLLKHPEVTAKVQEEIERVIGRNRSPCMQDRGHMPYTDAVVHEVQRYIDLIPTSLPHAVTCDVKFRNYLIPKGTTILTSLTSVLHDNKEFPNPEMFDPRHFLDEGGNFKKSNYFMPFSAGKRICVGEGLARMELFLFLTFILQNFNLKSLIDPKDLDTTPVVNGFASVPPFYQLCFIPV
T1 sequence (P10635 whole entry): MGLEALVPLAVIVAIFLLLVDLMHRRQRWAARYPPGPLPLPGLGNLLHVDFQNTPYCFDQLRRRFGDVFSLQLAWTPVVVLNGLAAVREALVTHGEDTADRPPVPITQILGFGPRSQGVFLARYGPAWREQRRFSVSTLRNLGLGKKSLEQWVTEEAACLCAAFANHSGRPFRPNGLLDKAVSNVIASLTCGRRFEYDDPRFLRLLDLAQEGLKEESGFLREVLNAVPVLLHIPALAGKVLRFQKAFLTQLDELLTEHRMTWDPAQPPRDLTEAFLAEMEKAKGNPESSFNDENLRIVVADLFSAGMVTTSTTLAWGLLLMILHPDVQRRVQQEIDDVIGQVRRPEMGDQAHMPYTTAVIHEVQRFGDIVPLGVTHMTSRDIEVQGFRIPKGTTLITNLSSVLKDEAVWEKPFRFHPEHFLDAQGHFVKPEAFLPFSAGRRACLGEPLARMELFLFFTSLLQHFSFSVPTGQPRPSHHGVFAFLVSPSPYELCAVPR
Cytochrome P450 2C9, sequence (P11712 whole entry): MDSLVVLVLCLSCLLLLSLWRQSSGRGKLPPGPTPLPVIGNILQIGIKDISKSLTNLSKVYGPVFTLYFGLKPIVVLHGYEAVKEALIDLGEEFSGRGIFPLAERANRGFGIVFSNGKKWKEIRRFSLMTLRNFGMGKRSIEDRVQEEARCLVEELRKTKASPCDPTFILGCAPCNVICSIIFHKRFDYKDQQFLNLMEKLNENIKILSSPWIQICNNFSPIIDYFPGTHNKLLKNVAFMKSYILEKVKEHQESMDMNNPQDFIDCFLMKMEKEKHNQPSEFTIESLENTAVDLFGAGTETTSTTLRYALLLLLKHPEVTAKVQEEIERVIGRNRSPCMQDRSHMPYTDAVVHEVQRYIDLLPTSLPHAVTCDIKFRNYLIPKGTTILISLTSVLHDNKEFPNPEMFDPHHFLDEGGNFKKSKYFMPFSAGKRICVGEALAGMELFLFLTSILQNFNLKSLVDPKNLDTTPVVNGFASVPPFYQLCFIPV
Cytochrome P450 3A4, sequence (P08684 whole entry): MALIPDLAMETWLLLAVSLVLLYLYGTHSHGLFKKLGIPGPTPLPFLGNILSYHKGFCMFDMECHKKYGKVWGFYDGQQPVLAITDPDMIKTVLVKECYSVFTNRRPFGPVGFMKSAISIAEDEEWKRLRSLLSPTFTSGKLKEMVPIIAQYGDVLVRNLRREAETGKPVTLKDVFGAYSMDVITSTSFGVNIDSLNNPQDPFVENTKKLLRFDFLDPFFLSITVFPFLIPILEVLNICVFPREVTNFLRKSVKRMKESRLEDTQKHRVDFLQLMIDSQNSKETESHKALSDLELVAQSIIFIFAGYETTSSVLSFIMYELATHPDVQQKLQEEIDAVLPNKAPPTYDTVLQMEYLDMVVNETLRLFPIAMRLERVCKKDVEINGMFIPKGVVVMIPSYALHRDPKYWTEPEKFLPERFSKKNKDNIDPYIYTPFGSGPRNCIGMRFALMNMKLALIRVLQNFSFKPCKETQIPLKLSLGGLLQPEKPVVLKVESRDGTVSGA

For `COc1ccc(-c2cc(=O)[nH]c(=S)n2CCO)c(OC)c1`, the Drug metabolism [1] was “metabolite_detected” and the Retention_time [2] was 17.49 min.

Work on `COc1ccc(Cl)cc1-c1cc(=O)[nH]c(=S)n1CC(N)=O` [PF-06282999] yielded a Vd [3] of 1.09 L/kg, an IC50 (Cytochrome P450 2D6 [4]) greater than 100 µM and a dose excreted [5] of 26%. For the same compound, the Stability (Hepatocyte) was “Stable”, the IC50 (Cytochrome P450 2C9) was greater than 100 µM and the Stability (Liver microsome) was “Stable”. The clearance [6] was 10.1 mL/min/kg, the Vd [7] was 0.9 L/kg and the fraction unbound at 2 µM [8] was 0.376. It also gave a fraction unbound at 2 µM [9] of 0.447, an IC50 (Cytochrome P450 2D6 [10]) greater than 100 µM and a fraction unbound at 2 µM [11] of 0.46. The IC50 (Cytochrome P450 2C8) was greater than 100 µM, the fraction unbound at 2 µM [12] was 0.451 and the clearance [13] was 10.3 mL/min/kg. It also gave an IC50 (Cytochrome P450 2B6) greater than 100 µM, a dose excreted [14] of 26% and an IC50 (Cytochrome P450 2C19 [15]) greater than 100 µM. For the same compound, the IC50 (Cytochrome P450 2C19 [16]) was greater than 100 µM, the IC50 (Cytochrome P450 3A4) was greater than 100 µM and the bioavailability [17] was 76%.
